# Screening results: PubChem BioAssay, several laboratories
# Hits are enriched below; roughly 6.4% of the tested compounds scored in any of these assays.
# H69AR growth 86K: growth inhibitors of human H69AR lung tumor cells; viability, % at 10 µM; actives 6% (n = 85,000); H69AR lung tumor viability, ATP luminescence, 72 h; stronger effect = lower value;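 active = viability at or below 40%; inactive = viability above 40%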;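 also: multidrug resistant small cell line overexpressing MRP-1 efflux transporter; 100% = mean luminescence of untreated control wells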
# Jurkat viability: cytotoxic compounds reducing Jurkat cell viability. actives 1.2% (n = 56,000). AID 463. inhibition, % at 4 µM. Jurkat E6.1 viability, ATP luminescence, 48 h;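 active = inhibition above the mean inhibition of all tested compounds plus 3 SD, cut at about 28% in these data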
# HUVEC prolif 384: blocks proliferation of human endothelial cells | HUVEC proliferation, CellTiter-Glo luminescence, 72 h; stronger effect = lower value | viability, % at 10 µM (by protocol) | actives 1.1% (n = 86,000) | AID 648;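 active = viability at or below 30%; inactive = viability above 30%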;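 also: 100% = median luminescence of DMSO-only cell control wells on each plate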
# Lung fibro prol: blocks proliferation of human lung fibroblasts. LL 47 human lung fibroblast viability, ATP luminescence; stronger effect = lower value. viability, % at 10 µM. actives 1.1% (n = 85,000). AID 719;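 active = viability at or below 50% in the single dose screen; inactive = viability above 50%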;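 also: compound exposure lasted 72 h before the ATP readout; 100% = median luminescence of untreated cell-only wells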
#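 material = human LL 47 lung fibroblast cells | dosing = compounds added from tenfold dosing solution, 0.1% DMSO final | timing = overnight cell rest, 72 h compound treatment at 37 °C | measured by = CellTiter-Glo luminescence measuring cellular ATP | evaluation = % viability versus median cells-only luminescence | control set = cell-only wells, no compound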
# tolC growth inh: growth inhibitors of E. coli BW25113 tolC mutant | OD615 | growth inhibition, % at 10 µM (by protocol) | actives 2.2% (n = 65,000) | AID 573;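 active = growth inhibition at or above a cutoff equal to the mean over every tested compound plus 3 SD, cut at about 60% in these data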;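 also: growth measured after 20 h incubation at 37 °C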
#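 Material: E. coli BW25113 ΔtolC::kan, tolC deletion mutant strain. Measure: percent growth inhibition. Schedule: 37 °C, 20 h exposure. Doses: single-point testing at 10 µM. Signal: A615 absorbance measurement. Buffer or medium: kanamycin-containing LB broth (50 µg/mL).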
# E coli WT exp: blocks growth of wild type E. coli BW25113. OD600 absorbance. growth inhibition, % at 100 µM. actives 0.15% (n = 98,000). AID 710;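 active = growth inhibition above about 50% at one test dose, limit read from the data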;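 also: growth measured after 20 h incubation at 37 °C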
# Numbers without * were called inactive; x = no result given.
SMILES,H69AR growth 86K,Jurkat viability,HUVEC prolif 384,Lung fibro prol,tolC growth inh,E coli WT exp
COc1ccc(C(=O)COC(=O)[C@H](C)Nc2ccc(C(F)(F)F)cc2[N+](=O)[O-])c(OC)c1,109,x,106,100,x,-6
COC(=O)Cc1c(C)nc2nc(NCc3ccccc3OC)[nH]n2c1=O,85,x,88,96,x,0
CCCOC(=O)C1=C(C)NC2=C(C(=O)C(C(=O)OC)C(C)C2)C1c1ccc(N(CC)CC)cc1 (centres undefined),75,x,87,87,38,-19
CC(C)CNC(=O)c1coc(=O)c(Br)c1,0.8*,x,84,27*,x,-6
COc1cccc(/C=N/n2cncn2)c1OCC#N,91,-8,94,99,-16,8
CCCn1c(SCc2cc(=O)oc3ccc4ccccc4c23)n[nH]c1=O,89,2,103,96,19,5
Cc1ccc(C)n1-n1cnc2sc(-c3ccccc3)cc2c1=O,87,0,101,83,88*,-15
Cn1c(NC(=O)c2ccco2)cc(=O)n(C)c1=O,24*,-2,99,96,-6,-3
Cc1csc(NC(=O)c2c(O)c3c(n(CC(C)C)c2=O)CCCC3)n1,33*,9,119,91,46,-12
CN1CCc2c(sc3c2C(=O)NC(c2ccco2)N3)C1 (centres undefined),83,-5,100,101,-8,-2
CC1=C(C(=O)OCc2ccc3c(c2)OCO3)C(c2ccc(F)cc2)NC(=O)N1 (centres undefined),x,84*,x,x,x,1
COC(=O)c1[nH]c2cccc(OC)c2c1NC(=O)CN1CCOCC1,100,-6,102,105,-25,4
CC(c1nc2ccccc2o1)N1C(=O)c2ccccc2C1=O (centres undefined),100,x,96,101,x,x
COc1cccc(-c2nnc(NC(C)=O)o2)c1,102,-1,100,98,2,x
Nc1ccc(C(=O)c2ccc3c(c2)OCCO3)cc1N,36*,-4,98,96,10,x
COC(=O)c1ccc(NC(=O)COc2ccc(S(=O)(=O)N3CCCCC3)cc2)cc1,58,x,99,86,x,-1
CCOc1ccc(Br)cc1C1NC(=O)c2c(sc3c2CCN(C)C3)N1 (centres undefined),39*,4,78,88,3,x
CCN(CC)CCCNc1nc2ccccc2[nH]1,104,0,93,93,-12,7
CCCOc1ccccc1Cn1c(=O)oc2ccc(C)cc21,96,x,113,91,73*,2
COc1cc(C(=O)Nc2ccc(S(=O)(=O)N3CCCCC3C)cc2)cc(OC)c1OC (centres undefined),86,-7,70,94,6,-6
COc1cccc(OC)c1-c1nnc(-c2cn(C)c3ccccc23)o1,97,-7,86,97,-17,-8
Nc1c(C(=O)NCc2ccccc2)c2nc3ccccc3nc2n1-c1ccc2c(c1)OCO2,x,x,x,x,x,-3
COc1ccc(Cc2nnc3n2N=C(c2cc4ccccc4o2)CS3)cc1OC,35*,4,82,94,-13,x
FC(F)(F)c1cc(-c2ccco2)nc(-n2nc(C(F)(F)F)cc2C2CC2)n1,93,8,99,87,-11,9
CCc1cc2c(=O)[nH]c(Cc3ccc(Cl)cc3)nc2s1,x,x,x,x,x,-8
COc1ccccc1-c1cc(C(=O)NCc2ccc(F)cc2)no1,x,-4,x,x,92*,-10
N#Cc1c(NC(=O)c2cccnc2)sc2c1CCC2,21*,x,54,75,x,-3
CC1C(O)=C(c2nc3ccccc3[nH]2)C(=N)N1c1ccccc1 (centres undefined),22*,8,74,79,10,4
Cc1cc(C(=O)Nc2sc3c(c2C#N)CCC(C)C3)cs1 (centres undefined),19*,4,103,110,-11,-13
CN1CCc2c(sc3c2C(=O)NC(c2cn(Cc4ccccc4)c4ccccc24)N3)C1 (centres undefined),3.4*,8,68,53,47,9
